Compound activity from PubChem BioAssay.
Compounds with a hit are over-represented: about 2.3% of the library has one in this group of screens.
bCat nuc transl: modulators of beta-catenin nuclear translocation, primary screen, imaging, HeLa cells, immunofluorescence, high-content. nuclear translocation activity, % at 5 µM. actives 0.3% (n = 190,000). AID 1665, 2009;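 active means nuclear translocation activity above 50% at 5 µM, with a well cell count of 50 or more; inconclusive means wells under 50 cells across six images, flagged as toxic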;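 further: per-cell ratio of nuclear to cytoplasmic median beta-catenin stain intensity; plate controls were DMSO negative control for no effect and GSK-3 inhibitor IX positive control for full effect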
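System: Human HeLa cells, endogenous beta-catenin | Compound dosing: 5 µM primary, 0.02–20 µM confirmation | Timing: 24 h compound exposure at 37°C, 5% CO2 | Measured by: Fluorescence imaging of beta-catenin antibody stain plus DAPI | Read-out basis: % activation of per-cell nuclear versus cytoplasmic median beta-catenin signal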
MT stabilize HCS: microtubule stabilizers in HeLa cells, primary screen, imaging, high-content imaging | HeLa tubulin immunostaining HCS, 24 h; share of cells brighter than vehicle mean+2SD | % tubulin-high responders, % at 10 µM | actives 0.83% (n = 200,000) | AID 2205, 2009;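 active means plate Z-score above 3 for both tubulin-high and condensed-nucleus cell shares, with cell loss under 80%, at 10 µM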;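 further: anti alpha tubulin signal scored within the nucleus-defined area of each cell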
Autophagy HCS: autophagy modulators in MEF cells, primary screen, imaging, high-content, MEF GFP-LC3; actives 0.98% (n = 190,000); calls only at 10 µM (by protocol); MEF GFP-LC3 puncta imaging; test concentration mostly 10 µM; AID 463193, 2010;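 active means percentage of spot-positive cells more than 3 SD above its plate mean, without a fluorescence outlier flag or 80% toxicity; inconclusive means no clear call, values can overlap the other calls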;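 further: spot-positive cell cutoff set from DMSO-treated cells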
Ins promoter up: insulin promoter activators in MIN6 cells, imaging, high-content screening, mouse beta cells; z-score at 5 µM; actives 0.3% (n = 190,000); MIN6 insulin promoter-GFP reporter; active compounds read high; AID 1625, 2009;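 active means z-score above 3 at 5 µM with at least 500 cells counted in the well; inconclusive means wells under 500 cells, flagged as cytotoxic or low count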
Dynein transport: inhibitors of GR-EGFP nuclear translocation, primary screen, dynein cargo transport inhibitor project, imaging, high-content, 3617.4 mouse cells. test concentration mostly 20 µM; stimulated with dexamethasone, 1 µM; active compounds read low. z-score, hits read low. actives 0.47% (n = 220,000);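 active means plate z-score of nuclear minus cytoplasmic receptor signal below a set negative limit, without overly bright fluorescence or cell loss, cut at about -3.5 in these data, passing the limit was not always enough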;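 further: z-score of nuclear minus cytoplasmic ring GR-EGFP intensity difference per well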
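Also added – dexamethasone, 1.0 µM final · Buffer or medium – tet-free, stripped-serum medium · Schedule – induction 48 h, compound 1 h, agonist 30 min · Detection – formaldehyde fixation, Hoechst nuclear stain, 10x automated fluorescence imaging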
An asterisk follows results filed as active; i = inactive; ? = inconclusive; . = no result given; + = active, no number.

SMILES	bCat nuc transl	MT stabilize HCS	Autophagy HCS	Ins promoter up	Dynein transport
Cc1ccc(-c2nnc(-c3ccc(NC(=O)Cc4cccs4)cc3)o2)cc1	-1.9	5.8	+	-0.85	0.552
COc1ccc(N=CC2=C(O)CC(c3ccccc3)CC2=O)c(OC)c1 (centres undefined)	.	27.1*	i	1.15	-0.394
Cc1nc2c(C)cccc2cc1C(=O)N/N=C/c1ccc(C(=O)O)cc1	-0.8	4.5	i	0.12	-0.681
Cc1cc(C(=O)C(C)Sc2cccc[n+]2[O-])c(C)n1-c1ccc(Cl)cc1 (centres undefined)	-0.2	2.6	i	0.14	0.141
Nc1cc(=O)[nH]c(SCC(=O)Nc2nc3ccc([N+](=O)[O-])cc3s2)n1	1.2	1.5	+	-0.15	0.534
COc1ccc(C(=O)COC(=O)c2cc(S(=O)(=O)NCc3ccccc3)ccc2O)cc1	-3.0	1.3	i	-0.27	0.116
COC(=O)c1ccccc1NC(=O)C(=O)NCc1ccncc1	0.0	3.5	i	0.04	1.95
CCc1nnc(NC(=O)CSc2nnc(-c3ccccc3O)n2-c2ccc(C)cc2)s1	-1.3	38.4*	i	1.01	-0.368
CC1CC(=O)Nc2cc([N+](=O)[O-])ccc2N1 (centres undefined)	-0.1	.	.	0.95	-0.741
COc1cccc(NC(=O)CCc2nc(-c3ccccc3F)no2)c1	0.0	3.9	i	-0.29	0.0375
O=C(NCC1CCCO1)C1CCN(S(=O)(=O)N2CCCC2)CC1 (centres undefined)	-0.4	1.7	i	3.58*	0.363
CC1CCN(S(=O)(=O)N2CCC(C(=O)NCc3cccs3)CC2)CC1	-5.2	4.7	+	-1.24	0.674
CCCc1cc(C(=O)N/N=C/c2ccc(CC)s2)c2ccccc2n1	.	34.2*	i	.	-0.76
CCc1c(C)nc2ncnn2c1NCCc1ccc(OC)cc1	85.0*	37.1*	i	?	-0.934
COc1ccccc1/C=C/C(=O)Nc1nc(N)n(-c2ccccc2)n1	0.3	.	.	0.34	0.342
CN(C)c1ccc(C(=O)c2ccc(N(C)C)c3ccccc23)cc1	39.1	11.9	+	-5.22	-0.283
CC(C)c1nc2c(c(=O)n(C)c(=O)n2C)n1C	0.5	.	.	0.99	-0.304
CCOC(=O)N1CCN(C(=O)CSc2nnc(-c3ccc(C(C)(C)C)cc3)o2)CC1	-3.4	2.8	+	.	-0.149
CC1Oc2ccccc2C=C1/C=N\NC(=O)c1cccnc1 (centres undefined)	-1.3	.	.	-0.33	0.736
CC(=O)Nc1ccc(S(=O)(=O)Nc2c(C)nn(-c3ccccc3)c2C)cc1	-3.7	3.5	i	-0.28	0.603
Cc1ccc(N=C2NC(=O)/C(=C/c3cn(C)c4ccccc34)S2)cc1C	19.5	11.9	i	3.02*	0.422
C/C(=N\NC(=O)CC1N=C(Cc2ccccc2)NNC1=O)c1ccc(Br)cc1 (centres undefined)	-0.2	.	.	0.36	-0.0289
Cc1cc2c3c(c1)C1(C(=O)N3C(C)(C)CC2C)C(C#N)=C(N)Oc2n[nH]c(C)c21 (centres undefined)	.	17.4*	i	-1.01	0.424
Cc1cc(N2C(=O)c3ccccc3C2=O)n(C)n1	-5.0	.	.	3.77*	-0.568
CC(=O)Nc1ccc(C(=O)OCC(=O)NC2CCCCCCC2)cc1	0.9	2.3	i	0.53	-0.164
SMILES	bCat nuc transl	MT stabilize HCS	Autophagy HCS	Ins promoter up	Dynein transport
Cc1cc(=O)oc2cc(OCC(=O)N3c4ccccc4CC3C)ccc12 (centres undefined)	-7.1	51.3*	i	0.85	-0.114
CCc1noc(C)c1C(=O)Nc1nnc(C2CCCCC2)s1	-1.6	2.3	i	-0.65	-0.542
CCn1ncc(/C=N\NC(=O)c2cc(-c3ccc(C)cc3C)nc3ccccc23)c1C	-2.6	44.2*	i	0.27	-0.433
CSc1nc(SCC(=O)NCc2ccco2)c2c3c(sc2n1)COC(C)(C)C3	-0.8	34.7*	i	0.69	-0.311
Cc1ccc(-c2cc(C(=O)N3CCN(c4ncccn4)CC3)c3cc(Br)ccc3n2)o1	-0.3	5.2	i	-0.81	-1.67
CC(NC(=O)C12CC3CC(CC(C3)C1)C2)C(=O)N/N=C/C1=C(N2CCOCC2)C(=C\c2cccc([N+](=O)[O-])c2)/CC1 (centres undefined)	0.1	2.3	i	-0.12	0.0944
C=CCn1c(SCc2csc(C)n2)nc2sc3c(c2c1=O)CCC(C)C3 (centres undefined)	0.7	26.4*	i	.	-0.896
Cc1ccc(CNC(=O)c2cccc(OCc3c(C)noc3C)c2)cc1	-3.1	5.9	i	0.93	1.24
O=C(Nc1cccc2ncccc12)C(c1ccccc1)c1ccccc1	-1.8	6.3	i	-0.93	0.572
COc1ccc(OC)c(NC(=O)c2cnc(Nc3ccccc3OC)c3ccccc23)c1	-1.6	19.2*	i	-0.15	-0.4
CC(=O)N1CCN(c2ccc(NC(=S)NC(=O)c3ccc(C)c([N+](=O)[O-])c3)cc2)CC1	0.0	.	.	0.1	-0.0227
CCC(C)C(=O)Nc1cccc(SC)c1 (centres undefined)	0.5	2.4	i	-0.77	0.324
CCOC(=O)c1ccc(NC(=S)N(CCCN2CCN(CC)CC2)Cc2ccco2)cc1	-3.9	4.3	+	-1.26	-0.369
CN(Cc1cccc(C(F)(F)F)c1)Cc1nc(-c2cnccn2)no1	-2.5	2.7	i	-0.33	-1.16
Nc1nc2ncc(-c3ccsc3)c(N)n2n1	-3.5	2.7	i	-0.63	-0.552
Cc1ccccc1N1CCN(C(=O)c2ccccc2NC(=O)c2ccccc2C(=O)O)CC1	-1.3	2.2	i	0.14	-0.616
O=C(OCCN1C(=O)c2cccc3c(N4CCOCC4)ccc(c23)C1=O)c1ccc(Cl)cc1	12.7	11.8	i	1.22	0.013
CCOC(=O)C1=C(C)N=c2s/c(=C\c3ccc(OC(C)=O)c(OCC)c3)c(=O)n2C1/C=C/c1ccccc1 (centres undefined)	2.7	2.5	+	-0.1	-2.12
c1ccc(C2NCCn3cccc32)cc1 (centres undefined)	-2.8	3.9	i	-0.08	-0.892
CC(=O)N1CC=C2C(C#N)=C(N)C(C#N)(C#N)C(CCc3ccccc3)C2C1 (centres undefined)	4.6	2.7	i	0.16	1.12
CCCCCC(=O)N/N=C/c1ccc([N+](=O)[O-])o1	-2.7	1.8	i	.	3.07e-05
Cc1c(C(=O)OCc2ccccc2)[nH]c2c1C(=O)CC(c1ccco1)C2 (centres undefined)	119.8*	6.8	i	0.96	-1.78
COc1ccc(C2=NNC(c3cccnc3)=Nc3ccc(OC)cc32)cc1	-0.3	13.0*	i	-0.71	-0.517
Cc1cc(N/N=C/c2ccc(O)cc2O)nc(-c2ccccc2O)n1	0.7	6.6	+	0.02	-0.462
CC1=NNC(=O)C1CCC(=O)N/N=C/c1ccc(C)cc1 (centres undefined)	0.0	.	.	3.3*	-0.522
CCc1ccc(-c2cc(C(F)(F)F)n3nc(C(=O)Nc4c(C)nn(Cc5ccccc5Cl)c4C)cc3n2)s1	-0.4	2.2	+	-2.96	0.445
CCOc1ccccc1N1CC(C(=O)Nc2ccc3c(c2)OCCO3)CC1=O (centres undefined)	0.1	6.4	+	0.47	1.04
